Here are results for 1 compound from ChEMBL document CHEMBL4334552, “Discovery of BMS-986260, a Potent, Selective, and Orally Bioavailable TGFβR1 Inhibitor as an Immuno-oncology Agent” (ACS Med Chem Lett, 2020).

The source made the active and inactive calls.

Series [1] is described as follows: Half life in human hepatocytes. The series is classed as ADME, cell-based, Hepatocyte.
A short description of series [2]: Half life in dog liver microsomes in presence of UGT/UDPGA. The series is classed as ADME, Canis lupus familiaris, Microsome. On the technique in general: Microsomes from liver hold many membrane-bound enzymes, among them those of drug oxidation.
The nature of series [3]: Oral bioavailability in Balb/C mouse at 10 mg/kg. The series is classed as ADME, organism-based. The conditions noted are these: in vivo. In a few lines:
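Male Balb/C mice (n = 3) dosed iv at 5 mg/kg and po at 10 mg/kg. Vehicle was 70% 25 mM acetate buffer pH 4.0, 5% ethanol and 25% PEG 400.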

Series [4] in a line: Half life in dog hepatocytes. The series is classed as ADME, cell-based, Canis lupus familiaris, Hepatocyte.
The nature of series [5]: Half life in rat liver microsomes in presence of NADPH. The series is classed as ADME, Microsome.
The nature of series [6]: Tmax in Beagle dog at 5 mg/kg, po. The conditions noted are these: in vivo. It counts as ADME, organism-based, Canis lupus familiaris. In a few lines:
(§1)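 Male Beagle dogs (n = 2) were pretreated with pentagastrin and dosed iv at 1 mg/kg and po at 5 mg/kg. The oral vehicle was 5% ethanol, 45% PEG400 and 50% 25 mM acetate buffer pH 4.0. The iv vehicle was 5:45:50 EtOH/PEG400/saline at 1 mL/kg.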

Series [7] has as its system 4T1. As to the kind of experiment: Inhibition of metastasis in mouse 4T1 cells allografted in Balb/C mouse at 3.75 to 7.5 mg/kg, po qd for 28 days cotreated with anti-PD1 at 10 mg/kg, ip every 4 days for 3 doses by India ink/Fekete's solution based staining. It counts as functional, organism-based.
Series [8] addresses Cytochrome P450 3A4 (Homo sapiens, UniProt P08684). As to the kind of experiment: Induction of recombinant CYP3A4 (unknown origin) up to 24 microM. As to conditions: recombinant enzyme. It counts as ADME.
Series [9] concerns MC-38. As to the kind of experiment: Antitumour activity against mouse MC38 cells allografted in C57Bl/6 mouse assessed as reduction in tumour growth at 3.75 mg/kg, po dosed every 3 days on and 4 days off treatment regime and cotreated with anti-PD1 at 10 mg/kg, ip every 4 days for 3 doses measured for ten doubling times after cessation of treatment by digital caliper analysis. It counts as functional, organism-based. Put shortly:
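MC38 cells (0.1 mL at 1 × 10^7 cells/mL) were implanted subcutaneously in the right flank of C57/BL6 mice. Randomization was at about 100 mm3, typically day 5. Oral dosing ran 3 days on, 4 days off, over 28 days. Anti-PD-1 was given at 10 mg/kg IP every 4 days for three doses, with isotype MOPC-21 IgG1 as control on the same schedule.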

Series [10] can be described thus: Half life in human liver microsomes in presence of UGT/UDPGA. It counts as ADME, Microsome.
The nature of series [11]: Total AUC in Sprague Dawley rat at 10 mg/kg, po. Details: dose 10 mg/kg, route oral, time AUCmax. It counts as ADME, organism-based. The conditions noted are these: in vivo. In a few lines:
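Male Sprague–Dawley rats (n = 3) received a PEG400 solution iv at 5 mg/kg and po at 10 mg/kg.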

The nature of series [12]: Cardiovascular toxicity in rat assessed as aortic pathology at 1 mg/kg, po for 10 days. The conditions noted are these: in vivo, 240 h. It counts as organism-based. In a few lines:
(§2)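 Exploratory toxicology studies of 10 days with daily oral dosing in rats and dogs. Cardiovascular findings, including valvulopathy and aortic pathology, were assessed.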

A short description of series [13]: Half life in mouse hepatocytes. The series is classed as ADME, cell-based, Hepatocyte.
A short description of series [14]: Cardiovascular toxicity in dog assessed as aortic pathology at 5 mg/kg, po for 10 days. The conditions noted are these: in vivo, 240 h. It counts as organism-based, Canis lupus familiaris. In a few lines: as §2
Series [15] has as its target T1, Nuclear receptor subfamily 1 group I member 2 (Homo sapiens, UniProt O75469).
T1 sequence (O75469 whole entry): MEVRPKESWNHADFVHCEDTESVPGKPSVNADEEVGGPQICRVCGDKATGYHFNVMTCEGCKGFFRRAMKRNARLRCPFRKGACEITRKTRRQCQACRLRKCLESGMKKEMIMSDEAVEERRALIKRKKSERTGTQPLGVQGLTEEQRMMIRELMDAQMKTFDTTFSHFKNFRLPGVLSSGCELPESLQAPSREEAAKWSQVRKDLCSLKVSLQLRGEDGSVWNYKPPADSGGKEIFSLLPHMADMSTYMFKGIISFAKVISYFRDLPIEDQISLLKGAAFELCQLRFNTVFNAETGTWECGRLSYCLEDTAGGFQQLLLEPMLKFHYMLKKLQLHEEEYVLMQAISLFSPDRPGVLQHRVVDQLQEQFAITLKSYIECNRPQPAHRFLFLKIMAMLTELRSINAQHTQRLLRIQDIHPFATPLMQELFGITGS
As to the kind of experiment: Activation of PXR (unknown origin).

Series [16] has as its system Mus musculus. As to the kind of experiment: Antitumor activity in compound-mediated tumor cured C57Bl/6 mouse allografted with mouse MC38 cells assessed as tumor growth following rechallenge with newly implanted mouse LL2 cells treated at 3.75 to 15 mg/kg, po qd for 28 days and cotreated with anti-PD1 at 10 mg/kg, ip every 4 days for 3 doses prior to LL2 cells rechallenge by digital caliper analysis. It counts as functional, organism-based. Put shortly:
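Mice cured by oral dosing plus anti-PD-1 (10 mg/kg IP, every 4 days, three doses) were re-implanted with MC38 or LL2 cells. Tumor growth was compared with naive mice.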

A short description of series [17]: Efflux ratio of permeability in human Caco2 cells. It counts as ADME, cell-based. As to conditions: Caco-2.
Series [18] is described as follows: Half life in Beagle dog at 1 mg/kg, iv. The series is classed as ADME, organism-based, Canis lupus familiaris. As to conditions: in vivo. In a few lines:
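Male Beagle dogs (n = 2) pretreated with pentagastrin were given 1 mg/kg iv in 5:45:50 EtOH/PEG400/saline at 1 mL/kg. A 5 mg/kg oral arm used 5% ethanol, 45% PEG400, 50% 25 mM acetate buffer pH 4.0. Half-life was from the iv arm.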

Series [19] is described as follows: Total AUC in Beagle dog at 1 mg/kg, iv. It counts as ADME, organism-based, Canis lupus familiaris. The arrangement: dose 1 mg/kg, time AUCmax, route intravenous. As to conditions: in vivo. Put shortly: as §1
Series [20] addresses Voltage-gated inwardly rectifying potassium channel KCNH2 (Homo sapiens, UniProt Q12809). As to the kind of experiment: Inhibition of human ERG by electrophysiology analysis.
The subject of series [21] is MC-38. As to the kind of experiment: Antitumour activity against mouse MC38 cells allografted in C57Bl/6 mouse assessed as tumour growth upto 15 mg/kg, po qd for 28 days by digital caliper analysis. The series is classed as functional, organism-based. In a few lines:
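C57/BL6 mice bearing subcutaneous right-flank MC38 tumors (0.1 mL of 1 × 10^7 cells/mL) were randomized at about 100 mm3. Monotherapy was given orally once daily for 28 days at up to 15 mg/kg.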

Series [22] deals with T2, Cytochrome P450 1A2 (Homo sapiens, UniProt P05177).
T2 sequence (P05177 whole entry): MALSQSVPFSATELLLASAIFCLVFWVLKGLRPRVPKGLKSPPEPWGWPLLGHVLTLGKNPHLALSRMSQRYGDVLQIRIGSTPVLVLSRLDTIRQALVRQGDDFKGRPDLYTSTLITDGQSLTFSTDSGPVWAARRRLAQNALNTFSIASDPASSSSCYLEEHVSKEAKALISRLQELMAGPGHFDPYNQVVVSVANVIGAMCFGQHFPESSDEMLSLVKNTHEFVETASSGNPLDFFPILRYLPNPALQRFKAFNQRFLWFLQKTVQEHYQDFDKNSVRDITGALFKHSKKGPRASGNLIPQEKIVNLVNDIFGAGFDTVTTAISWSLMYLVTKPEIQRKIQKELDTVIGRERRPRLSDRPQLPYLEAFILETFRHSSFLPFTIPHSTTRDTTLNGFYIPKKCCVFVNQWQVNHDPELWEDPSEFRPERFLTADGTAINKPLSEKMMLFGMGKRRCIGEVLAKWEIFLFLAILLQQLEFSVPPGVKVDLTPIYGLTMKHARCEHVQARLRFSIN
As to the kind of experiment: Inhibition of recombinant CYP1A2 (unknown origin). It counts as ADME.

Series [23] is described as follows: Half life in human liver microsomes in presence of NADPH. It counts as ADME, Microsome.

Chain of Cytochrome P450 3A4 (P08684 whole entry): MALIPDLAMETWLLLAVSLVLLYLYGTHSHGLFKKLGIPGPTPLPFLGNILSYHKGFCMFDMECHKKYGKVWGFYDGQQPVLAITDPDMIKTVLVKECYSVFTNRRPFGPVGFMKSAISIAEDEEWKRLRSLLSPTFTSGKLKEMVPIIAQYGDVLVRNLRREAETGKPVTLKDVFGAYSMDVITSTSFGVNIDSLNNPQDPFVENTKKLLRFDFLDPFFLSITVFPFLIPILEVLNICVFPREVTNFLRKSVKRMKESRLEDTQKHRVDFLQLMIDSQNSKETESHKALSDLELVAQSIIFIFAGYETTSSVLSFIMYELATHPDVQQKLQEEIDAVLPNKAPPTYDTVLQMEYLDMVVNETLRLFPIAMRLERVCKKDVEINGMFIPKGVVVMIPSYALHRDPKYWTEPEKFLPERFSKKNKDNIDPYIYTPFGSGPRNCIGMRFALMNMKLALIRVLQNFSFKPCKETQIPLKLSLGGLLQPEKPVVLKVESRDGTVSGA
Chain of Voltage-gated inwardly rectifying potassium channel KCNH2 (Q12809 whole entry): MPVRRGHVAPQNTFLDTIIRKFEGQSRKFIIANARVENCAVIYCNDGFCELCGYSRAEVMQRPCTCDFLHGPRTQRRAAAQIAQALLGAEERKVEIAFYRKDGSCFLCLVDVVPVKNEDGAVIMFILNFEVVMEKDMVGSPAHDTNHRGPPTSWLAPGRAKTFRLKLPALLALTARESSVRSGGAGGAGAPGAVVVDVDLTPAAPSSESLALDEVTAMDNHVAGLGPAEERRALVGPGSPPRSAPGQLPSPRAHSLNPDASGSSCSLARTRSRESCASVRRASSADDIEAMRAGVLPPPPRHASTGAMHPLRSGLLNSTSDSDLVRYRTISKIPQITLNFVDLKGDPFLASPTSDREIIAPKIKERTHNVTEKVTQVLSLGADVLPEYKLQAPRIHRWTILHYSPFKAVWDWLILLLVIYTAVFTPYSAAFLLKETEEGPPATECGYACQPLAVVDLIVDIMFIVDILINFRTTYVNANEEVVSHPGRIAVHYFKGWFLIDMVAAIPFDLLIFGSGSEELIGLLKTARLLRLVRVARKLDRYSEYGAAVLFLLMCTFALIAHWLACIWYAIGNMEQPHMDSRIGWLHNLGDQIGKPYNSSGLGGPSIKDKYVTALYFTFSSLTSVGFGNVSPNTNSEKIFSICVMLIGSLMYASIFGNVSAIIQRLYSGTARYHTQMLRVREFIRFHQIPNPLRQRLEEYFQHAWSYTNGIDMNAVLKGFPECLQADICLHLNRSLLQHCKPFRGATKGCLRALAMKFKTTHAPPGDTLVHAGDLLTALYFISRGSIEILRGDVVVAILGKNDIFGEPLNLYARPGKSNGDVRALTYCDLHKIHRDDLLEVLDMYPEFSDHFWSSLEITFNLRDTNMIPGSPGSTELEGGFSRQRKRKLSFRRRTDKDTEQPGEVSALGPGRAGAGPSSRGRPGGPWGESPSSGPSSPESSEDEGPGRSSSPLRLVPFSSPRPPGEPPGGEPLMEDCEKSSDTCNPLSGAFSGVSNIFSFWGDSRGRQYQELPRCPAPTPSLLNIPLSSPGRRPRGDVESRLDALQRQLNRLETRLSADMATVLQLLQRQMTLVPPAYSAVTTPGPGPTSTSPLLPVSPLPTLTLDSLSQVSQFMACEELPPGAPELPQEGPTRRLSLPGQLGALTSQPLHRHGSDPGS

Take `N#Cc1cnc2ccc(-c3c(-c4ccc(F)c(Cl)c4)ncn3CCO)nn12`: the half-life (as a rule, the time needed for the level to fall by half in the phase considered) is 0.9 h in [1]; 1.53 h in [2]; 1.03 h in [4]; 0.833 h in series [5]; more than 2 h in [10]; 1.27 h in series [13]. For the same compound, the figures for the half-life in series [18] and in series [23] were 5 h and 0.383 h, respectively. The bioavailability (commonly the share of a dose that reaches the circulation, judged against a reference dose that is usually intravenous) in series [3] was more than 100%. In addition, the Tmax (commonly the time at which the peak concentration occurs) in series [6] was found to be 0.67 h. For the same compound, the inhibition entry in series [7] and in series [9] was “Active” each time. Moreover, the Activity entry in series [8] is given as “Not Active”; in [12], “Toxic”; in [14], “Toxic”. Further, the AUC – broadly, the area under the concentration-time curve, a measure of exposure – worked out at 90.8 µM·h in [11] and 7 µM·h in series [19]. Moreover, the EC50 (commonly the concentration giving half of the maximal effect) in series [15] is more than 24 µM. Further, the outcome in series [16] was inactive. In addition, the efflux ratio – broadly, the permeability from basolateral to apical divided by that in the opposite direction, in the common usage – in [17] stood at 2.5. Moreover, the IC50 (in general, the midpoint of a concentration-inhibition curve) in series [20] was more than 10 µM; in [22], more than 20 µM. In series [21], the inhibition entry is “inactive”.
